The record followed here is ChEMBL document CHEMBL1144601, “Synthesis and antiproliferative properties of N3/8-disubstituted 3,8-diazabicyclo[3.2.1]octane analogues of 3,8-bis[2-(3,4,5-trimethoxyphenyl)pyridin-4-yl]methyl-piperazine” (Eur J Med Chem, 2007).

Format in all cases: functional, cell-based
Assay [1] is described as follows: Antiproliferative activity against human CRL7065 cells by MTT assay. Conditions: CRL-7065. The method in brief: (§1)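 Exponentially growing cells resuspended in growth medium with serial drug dilutions; viability read by MTT after 96 h at 37 °C, with untreated controls allowed at least three rounds of multiplication. IC50 is the concentration cutting proliferation by 50%, mean ± SD of three independent determinations. Haematological lines were grown in RPMI-1640 with 10% FCS and antibiotics. Solid-tumour lines were grown in their own media with 10% FCS.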
Background: Formazan colour is commonly taken as a measure of viable cells.

Another assay has as its system MCF7. The assay can be described thus: Antiproliferative activity against human MCF7 cells by MTT assay. The method in brief: as §1
The test system of the next assay is DU-145. Put plainly: Antiproliferative activity against human DU145 cells by MTT assay. The method in brief: as §1
A further assay relates to CCRF-CEM. Put plainly: Antiproliferative activity against human CCRF-CEM cells by MTT assay. The method in brief:
as §1

Another assay concerns SK-MEL-28. The assay can be described thus: Antiproliferative activity against human SK-MEL-28 cells by MTT assay. The method in brief:
as §1

The subject of the next assay is SK-MES-1. Put plainly: Antiproliferative activity against human SKMES1 cells by MTT assay. Summed up: as §1
In a further assay the test system is WIL2-NS. The assay can be described thus: Antiproliferative activity against human WIL-2NS cells by MTT assay. Summed up: as §1
The test system of a further assay is MT4. The assay can be described thus: Antiproliferative activity against human MT4 cells by MTT assay. The method in brief: as §1
The next assay relates to CCRF-SB. The assay can be described thus: Antiproliferative activity against human CCRF-SB cells by MTT assay. Summed up:
as §1

Another assay has as its system HepG2. The assay can be described thus: Antiproliferative activity against human HepG2 cells by MTT assay. The method in brief:
as §1

As usually defined, the IC50 is the concentration at which inhibition is half-maximal. A high value points to lower potency. As for `COc1ccc(-c2cc(CN3CC4CCC(C3)N4Cc3ccnc(-c4ccc(OC)cc4)c3)ccn2)cc1`, the IC50 in assay [1] is over 100 µM; in the assay with MCF7 it was 6 µM; in the assay on DU-145, 2 µM; in the assay with CCRF-CEM it was 3 µM; in the assay on SK-MEL-28, 2 µM; in the assay with SK-MES-1, 3 µM. Also, the IC50 came out at 6 µM in the assay on WIL2-NS, 4 µM in the assay with MT4, 5 µM in the assay on CCRF-SB and 3 µM in the assay with HepG2.
For the compound `CC(=O)Nc1ccc(-c2cc(CN3CC4CCC(C3)N4Cc3ccnc(-c4ccc(NC(C)=O)cc4)c3)ccn2)cc1`, the IC50 was over 100 µM in assay [1]; 43 µM with MCF7; 42 µM in the assay with DU-145; 19 µM in the assay on CCRF-CEM; 20 µM with SK-MEL-28; 22 µM in the assay on SK-MES-1. The IC50 in the assay on WIL2-NS worked out at 30 µM; in the assay with MT4 it was 18 µM; in the assay with CCRF-SB it was 25 µM; with HepG2, 30 µM.
For `Cc1cccc(-c2cc(CN3CC4CCC(C3)N4Cc3ccnc(-c4cccc(C)c4)c3)ccn2)c1`, the IC50 was over 100 µM in assay [1]; 24 µM in the assay with MCF7; 34 µM in the assay on DU-145; 18 µM in the assay on CCRF-CEM; 15 µM in the assay with SK-MEL-28; 18 µM in the assay with SK-MES-1. For the same compound, the IC50 is 25 µM in the assay on WIL2-NS, over 100 µM in the assay on MT4, 18 µM with CCRF-SB and 41 µM in the assay on HepG2.
On to `O=C1C2CCC(N2)C(=O)N1Cc1ccccc1`, for which the IC50 in assay [1] was over 100 µM; in the assay with MCF7, 86 µM; in the assay on DU-145 it was 87 µM; with CCRF-CEM, 85 µM; in the assay with SK-MEL-28 it was 96 µM; in the assay on SK-MES-1, 81 µM. The IC50 in the assay with WIL2-NS was over 100 µM; in the assay on MT4, over 100 µM; in the assay with CCRF-SB, 88 µM; in the assay with HepG2 it was 92 µM.
Consider `Sc1ncnc2nc[nH]c12` [MERCAPTOPURINE ANHYDROUS], for which the IC50 was over 100 µM in assay [1]; 3 µM in the assay with MCF7; 2 µM in the assay on DU-145; 1 µM in the assay with CCRF-CEM; 15 µM in the assay with SK-MEL-28; 58 µM in the assay with SK-MES-1. In addition, the IC50 in the assay with WIL2-NS is 3 µM; with MT4 it was 0.1 µM; in the assay on CCRF-SB, 1 µM; in the assay with HepG2, 8 µM.
As to `CC(=O)Nc1cccc(-c2cc(CN3CC4CCC(C3)N4Cc3ccnc(-c4cccc(NC(C)=O)c4)c3)ccn2)c1`, the IC50 in assay [1] was over 100 µM; in the assay on MCF7 it was 23 µM; in the assay with DU-145, 24 µM; in the assay on CCRF-CEM, 16 µM; in the assay with SK-MEL-28, 34 µM; in the assay on SK-MES-1, 33 µM. In addition, the IC50 is 25 µM in the assay on WIL2-NS, over 100 µM with MT4, 17 µM with CCRF-SB and 43 µM in the assay with HepG2.
As for `c1ccc(-c2ccc(CN3CC4CCC(C3)N4Cc3ccc(-c4ccccc4)cc3)cc2)cc1`, the IC50 in assay [1] is over 100 µM; in the assay on MCF7, 84 µM; in the assay on DU-145 it was 7 µM; in the assay with CCRF-CEM, 7 µM; with SK-MEL-28 it was 6 µM; in the assay with SK-MES-1, 43 µM. Besides, the IC50 is 11 µM in the assay on WIL2-NS, over 100 µM with MT4, 6 µM in the assay on CCRF-SB and 45 µM in the assay on HepG2.
As for `Oc1cccc(-c2cc(CN3CC4CCC(C3)N4Cc3ccnc(-c4cccc(O)c4)c3)ccn2)c1`, the IC50 is over 100 µM in [1]; over 100 µM in the assay on MCF7; over 100 µM in the assay with DU-145; 14 µM in the assay with CCRF-CEM; over 100 µM with SK-MEL-28; over 100 µM in the assay with SK-MES-1. Further, the IC50 in the assay on WIL2-NS is 28 µM; in the assay with CCRF-SB it was 16 µM; in the assay on HepG2, over 100 µM.
Take `c1ccc2c(c1)ccc1c(CN3CC4CCC(C3)N4Cc3cccc4c3ccc3ccccc34)cccc12`: the IC50 was determined as 69 µM in assay [1]; 54 µM in the assay on MCF7; 41 µM in the assay with DU-145; 6 µM in the assay on CCRF-CEM; 30 µM in the assay on SK-MEL-28; 40 µM in the assay on SK-MES-1. For the same compound, the figures for the IC50 with WIL2-NS, in the assay on CCRF-SB and in the assay with HepG2 were 6 µM, 9 µM and 50 µM, respectively.
With `CC[C@@]1(O)C(=O)OCc2c1cc1n(c2=O)Cc2cc3ccccc3nc2-1` [CAMPTOTHECIN], the IC50 worked out at 0.5 µM in [1]; 0.04 µM with MCF7; 0.01 µM in the assay with DU-145; 0.003 µM with CCRF-CEM; 0.04 µM in the assay with SK-MEL-28; 0.01 µM in the assay with SK-MES-1. For the same compound, the IC50 came to 0.005 µM in the assay with WIL2-NS, 0.004 µM in the assay with MT4, 0.003 µM with CCRF-SB and 0.03 µM in the assay with HepG2.
On to `c1ccc(-c2cccc(CN3CC4CCC(C3)N4Cc3cccc(-c4ccccc4)c3)c2)cc1`, for which the IC50 is 41 µM in assay [1]; 25 µM in the assay with MCF7; 14 µM in the assay with DU-145; 12 µM in the assay on CCRF-CEM; 15 µM with SK-MEL-28; 10 µM in the assay with SK-MES-1. Also, the IC50 with WIL2-NS was 12 µM; in the assay on CCRF-SB it was 10 µM; in the assay on HepG2 it was 38 µM.
For `COc1cccc(-c2cc(CN3CC4CCC(C3)N4Cc3ccnc(-c4cccc(OC)c4)c3)ccn2)c1`, the IC50 in assay [1] is over 100 µM; with MCF7, 15 µM; in the assay on DU-145, 9 µM; with CCRF-CEM, 11 µM; with SK-MEL-28, 8 µM; with SK-MES-1, 8 µM. The IC50 turned out to be 13 µM in the assay with WIL2-NS, 12 µM in the assay with CCRF-SB and 15 µM in the assay with HepG2.
For the compound `Clc1ccc(-c2cc(CN3CC4CCC(C3)N4Cc3ccnc(-c4ccc(Cl)cc4)c3)ccn2)cc1`, the IC50 in assay [1] was over 100 µM; with MCF7, 10 µM; with DU-145 it was 9 µM; in the assay on CCRF-CEM it was 7 µM; in the assay on SK-MEL-28 it was 10 µM; in the assay on SK-MES-1, 12 µM. Further, the results for the half-inhibitory concentration (IC50) in the assay on WIL2-NS, in the assay with CCRF-SB and in the assay with HepG2 were 29 µM, 13 µM and 9 µM, respectively.
Consider `Cc1ccc(-c2cc(CN3CC4CCC(C3)N4Cc3ccnc(-c4ccc(C)cc4)c3)ccn2)cc1`, for which the IC50 was over 100 µM in assay [1]; 7 µM with MCF7; 7 µM in the assay with DU-145; 8 µM with CCRF-CEM; 7 µM in the assay on SK-MEL-28; 8 µM with SK-MES-1. In addition, the values for the IC50 with WIL2-NS, in the assay with CCRF-SB and with HepG2 were 26 µM, 12 µM and 7 µM, respectively.
For the compound `c1ccc(-c2cc(CN3CC4CCC(C3)N4Cc3ccnc(-c4ccccc4)c3)ccn2)cc1`, the IC50 in assay [1] is over 100 µM; in the assay with MCF7, 9 µM; in the assay on DU-145, 8 µM; in the assay with CCRF-CEM, 8 µM; in the assay on SK-MEL-28, 8 µM; with SK-MES-1, 11 µM. Also, the IC50 in the assay with WIL2-NS amounted to 15 µM; with MT4, 19 µM; with CCRF-SB it was 11 µM; in the assay on HepG2, 11 µM.
With `c1ccc(CN2CC3CCC(C2)N3Cc2ccccc2)cc1`, the IC50 is over 100 µM in [1]; over 100 µM in the assay on MCF7; over 100 µM in the assay on DU-145; 46 µM in the assay with CCRF-CEM; over 100 µM in the assay on SK-MEL-28; over 100 µM with SK-MES-1. Moreover, the IC50 is 60 µM in the assay with WIL2-NS, over 100 µM in the assay on MT4, 81 µM in the assay with CCRF-SB and over 100 µM in the assay with HepG2.
As for `c1ccc2c(CN3CC4CCC(C3)N4Cc3cccc4ccccc34)cccc2c1`, the IC50 in assay [1] was 20 µM; with MCF7, 11 µM; in the assay with DU-145, 80 µM; with CCRF-CEM it was 8 µM; in the assay on SK-MEL-28, 13 µM; in the assay on SK-MES-1, 17 µM. Also, the IC50 with WIL2-NS turned out to be 7 µM; with CCRF-SB, 7 µM; in the assay with HepG2, 18 µM.
On to `O=[N+]([O-])c1cccc(-c2cc(CN3CC4CCC(C3)N4Cc3ccnc(-c4cccc([N+](=O)[O-])c4)c3)ccn2)c1`, for which the IC50 in assay [1] is over 100 µM; with MCF7, 68 µM; with DU-145, 85 µM; in the assay with CCRF-CEM it was 36 µM; in the assay on SK-MEL-28, 31 µM; with SK-MES-1, 30 µM. Also, the IC50 in the assay on WIL2-NS was found to be 63 µM; in the assay with CCRF-SB, 27 µM; in the assay on HepG2 it was 41 µM.
Turning to `O=[N+]([O-])c1ccc(-c2cc(CN3CC4CCC(C3)N4Cc3ccnc(-c4ccc([N+](=O)[O-])cc4)c3)ccn2)cc1`, the IC50 in assay [1] is over 100 µM; in the assay on MCF7, over 100 µM; in the assay on DU-145, over 100 µM; in the assay with CCRF-CEM, 91 µM; in the assay on SK-MEL-28 it was over 100 µM; in the assay with SK-MES-1, over 100 µM. The IC50 in the assay with WIL2-NS, in the assay on CCRF-SB and with HepG2 was over 100 µM in each case.
With `Oc1ccc(-c2cc(CN3CC4CCC(C3)N4Cc3ccnc(-c4ccc(O)cc4)c3)ccn2)cc1`, the IC50 in [1] came out at 80 µM; in the assay with MCF7, 25 µM; in the assay with DU-145, 15 µM; with CCRF-CEM it was 15 µM; in the assay with SK-MEL-28, 19 µM; in the assay with SK-MES-1, 23 µM. Also, the IC50 with WIL2-NS worked out at 18 µM; with CCRF-SB, 12 µM; with HepG2 it was 13 µM.
With `c1ccc(CN2CC3CCC(C2)N3)cc1`, the IC50 (in assay [1]; in the assay on MCF7; with DU-145; in the assay with CCRF-CEM; with SK-MEL-28; in the assay on SK-MES-1) was over 100 µM throughout. Moreover, the IC50 in the assay with WIL2-NS, in the assay with MT4, in the assay on CCRF-SB and with HepG2 was over 100 µM each time.
